Measured values from publication PMC7547831 (Acta Pharmaceutica Sinica. B, 2020).
Where two headings read alike, the source gives them in different places.

Experiments:
[1] = target: T1, ACE2 (Homo sapiens, UniProt Q9BYF1); assay: Test of ACE2 inhibitory activity; type: biochemical
How it was run: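 ACE2 inhibition was measured with a commercial inhibitor screening kit following the supplier's instructions. Each data point was run in duplicate and reported as the mean value. IC50 came from nonlinear curve fitting.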
Target sequence in this assay (Q9BYF1 18-805): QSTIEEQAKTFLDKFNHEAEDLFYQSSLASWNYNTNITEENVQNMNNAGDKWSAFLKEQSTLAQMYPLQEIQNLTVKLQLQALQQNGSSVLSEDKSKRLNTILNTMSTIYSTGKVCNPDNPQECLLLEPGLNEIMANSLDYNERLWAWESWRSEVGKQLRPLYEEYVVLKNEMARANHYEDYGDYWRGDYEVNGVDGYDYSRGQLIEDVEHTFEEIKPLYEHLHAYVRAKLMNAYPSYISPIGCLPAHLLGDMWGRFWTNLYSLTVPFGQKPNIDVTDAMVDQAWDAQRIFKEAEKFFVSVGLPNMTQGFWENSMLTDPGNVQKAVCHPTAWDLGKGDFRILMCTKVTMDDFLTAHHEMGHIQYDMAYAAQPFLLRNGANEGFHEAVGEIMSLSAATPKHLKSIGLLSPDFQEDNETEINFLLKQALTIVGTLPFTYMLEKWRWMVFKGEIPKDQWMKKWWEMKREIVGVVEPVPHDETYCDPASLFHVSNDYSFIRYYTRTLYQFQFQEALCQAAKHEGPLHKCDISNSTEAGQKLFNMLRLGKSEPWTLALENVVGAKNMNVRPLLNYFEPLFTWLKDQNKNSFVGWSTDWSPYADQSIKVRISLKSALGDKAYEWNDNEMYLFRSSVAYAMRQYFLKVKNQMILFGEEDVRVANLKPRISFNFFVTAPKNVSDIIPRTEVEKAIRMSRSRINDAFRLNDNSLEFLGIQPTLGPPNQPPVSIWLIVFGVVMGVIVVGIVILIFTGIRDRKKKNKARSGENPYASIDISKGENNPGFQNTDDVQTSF

[2] = LHQW components in human plasma after repeated oral dosing; type: in vivo; settings: after repeated oral administration of LHQW capsule, semi-quantitative
[3] = target: T1, ACE2; assay: SPR analysis of affinity to ACE2 recombinant protein; type: binding; settings: for Rmax: SPR fit; for χ^2: SPR fit quality; for Kd: SPR, steady-state affinity model (1:1), 0.024 to 50 μmol/L
Target sequence in this assay (Q9BYF1 18-740): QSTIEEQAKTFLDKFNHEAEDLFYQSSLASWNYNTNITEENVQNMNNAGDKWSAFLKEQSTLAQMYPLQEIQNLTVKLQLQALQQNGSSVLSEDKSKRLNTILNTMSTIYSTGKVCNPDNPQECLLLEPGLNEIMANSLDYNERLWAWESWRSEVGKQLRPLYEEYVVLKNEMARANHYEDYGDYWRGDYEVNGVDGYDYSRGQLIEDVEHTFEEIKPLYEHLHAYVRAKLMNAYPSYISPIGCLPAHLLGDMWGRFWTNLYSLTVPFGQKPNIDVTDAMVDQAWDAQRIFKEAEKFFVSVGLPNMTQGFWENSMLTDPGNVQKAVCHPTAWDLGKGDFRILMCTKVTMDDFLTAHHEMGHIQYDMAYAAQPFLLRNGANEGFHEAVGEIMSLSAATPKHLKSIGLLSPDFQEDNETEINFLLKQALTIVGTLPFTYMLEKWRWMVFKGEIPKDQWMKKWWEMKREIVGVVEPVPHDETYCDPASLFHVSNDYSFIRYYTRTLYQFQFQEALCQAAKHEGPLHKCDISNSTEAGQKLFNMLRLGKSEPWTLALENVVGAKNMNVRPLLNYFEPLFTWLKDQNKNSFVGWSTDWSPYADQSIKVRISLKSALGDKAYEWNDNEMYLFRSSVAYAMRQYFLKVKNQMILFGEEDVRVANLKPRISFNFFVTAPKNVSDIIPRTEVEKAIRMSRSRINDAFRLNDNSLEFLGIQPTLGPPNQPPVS

[4] = target: T1, ACE2; assay: Comprehensive 2D ACE2 column/C18 column/TOFMS biochromatography screening; type: binding; settings: urine sample, LHQW extract or standard
How it was run: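 Stationary phase: His-tagged recombinant human ACE2 immobilised on MPTS/GMBS-modified silica, confirmed by pronase digestion and anti-ACE2 immunoblot. First dimension was the ACE2 column (10 × 2.0 mm, 5 μm) in 10 mmol/L ammonium acetate at 0.2 mL/min. Retained fractions went by alternating 10-port valve loops to a C18 column (0.1% formic acid/acetonitrile gradient, 0.4 mL/min) and then TOFMS.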
Target sequence in this assay (Q9BYF1 18-740): as above

Molecule	ACE2 inhibitory effect (in words) ([1]; ACE2 Inhibitor Screening Kit)	Human in vivo exposure (in words) [2]	Rmax [3] [RU]	χ^2 [3]	Retention on ACE2 biochromatography column (potential ACE2 binding) [4]	other results
C[C@@H]1O[C@@H](OC[C@H]2O[C@@H](OCCc3ccc(O)c(O)c3)[C@H](O)[C@@H](O)[C@@H]2O)[C@H](O)[C@H](O)[C@H]1O [forsythoside E]	no ACE2 inhibitory activities	–	–	–	–	–
CC1(C)[C@@H](O[C@H]2O[C@H](C(=O)O)[C@@H](O)[C@H](O)[C@H]2O[C@@H]2O[C@H](C(=O)O)[C@@H](O)[C@H](O)[C@H]2O)CC[C@]2(C)[C@H]3C(=O)C=C4[C@@H]5C[C@@](C)(C(=O)O)CC[C@]5(C)CC[C@@]4(C)[C@]3(C)CC[C@@H]12 [Glycyrrhizin (222), Glycyrrhizin]	–	high in vivo exposure concentrations	9.614	0.321	potential ACE2 binding activity	ACE2 inhibitory effect (in words) ([1]; ACE2 Inhibitor Screening Kit, listed as Glycyrrhizin): poor inhibitory effect; ACE2 inhibitory effect (in words) ([1]; ACE2 Inhibitor Screening Kit, listed as glycyrrhizin): did not show significant peptidase inhibitory effects
O=c1c(O)c(-c2ccc(O)c(O)c2)oc2cc(O)cc(O)c12 [Quercetin (190), Quercetin]	–	–	12.780	1.580	–	ACE2 binding ability by SPR (in words) [3]: certain binding ability with ACE2
COc1cc(O)c2c(c1)C(=O)c1cc(C)cc(O)c1C2=O [Physcion (230), Physcion]	–	–	18.390	1.630	–	ACE2 binding ability by SPR (in words) [3]: could also exhibit ACE2 binding activity
C[C@@H]1O[C@@H](OC[C@H]2O[C@@H](OCCc3ccc(O)c(O)c3)[C@H](O)[C@@H](O)[C@@H]2OC(=O)/C=C/c2ccc(O)c(O)c2)[C@H](O)[C@H](O)[C@H]1O [Forsythoside A (128), Forsythoside A]	have ACE2 inhibitory effects	low in vivo exposure	21.490	5.280	potential ACE2 binding activity	Kd [3]: 15.8 µM
O=C1c2cccc(O)c2C(=O)c2c(O)cc(CO)cc21 [Aloe-emodin (216), Aloe-emodin]	no inhibitory effect	–	16.120	7.720	–	ACE2 binding ability by SPR (in words) [3]: could also exhibit ACE2 binding activity
Cc1cc(O[C@@H]2OC(CO)[C@@H](O)C(O)C2O)c2c(c1)C(=O)c1cc(O)cc(O)c1C2=O (stereo partly drawn) [Emodin 8-O-β-D-glucoside (195), Emodin 8-O-β-D-glucoside]	–	–	16.930	3.190	–	ACE2 binding ability by SPR (in words) [3]: could also exhibit ACE2 binding activity; Kd [3]: 21.3 µM; IC50 ([1]; read-out: IC50 of ACE2 inhibition, ACE2 Inhibitor Screening Kit): 22.5 µM
O=C(O)c1cc(O)c2c(c1)C(=O)c1cccc(O)c1C2=O [Rhein (226), Rhein]	best ACE2 inhibitory effect	–	13.200	0.669	potential ACE2 binding activity	Human in vivo exposure (in words) ([2]; listed as Rhein): high exposure in human serum; Human in vivo exposure (in words) ([2]; listed as rhein): relatively high; IC50 [1]: 18.3 µM
N#C[C@H](O[C@@H]1O[C@H](CO)[C@@H](O)[C@H](O)[C@H]1O)c1ccccc1 [Prunasin (37), Prunasin]	did not show significant peptidase inhibitory effects	–	3.814	0.244	potential ACE2 binding activity	–
C[C@@H]1O[C@@H](Oc2c(-c3ccc(O)c(O)c3)oc3cc(O)cc(O)c3c2=O)[C@H](O)[C@H](O)[C@H]1O [quercitrin]	–	higher human exposure	–	–	–	–
OC[C@H]1O[C@@H](OCCc2ccc(O)cc2)[C@H](O)[C@@H](O)[C@@H]1O [salidroside]	–	higher human exposure	–	–	–	–
forsythin	no ACE2 inhibitory activities	–	–	–	–	–
N#C[C@H](O[C@@H]1O[C@H](CO[C@@H]2O[C@H](CO)[C@@H](O)[C@H](O)[C@H]2O)[C@@H](O)[C@H](O)[C@H]1O)c1ccccc1 [Amygdalin (33), Amygdalin]	–	–	6.856	0.462	potential ACE2 binding activity	–
C[C@@H]1O[C@@H](OC[C@H]2O[C@@H](OCCc3ccc(O)c(O)c3)[C@H](O)[C@@H](OC(=O)/C=C/c3ccc(O)c(O)c3)[C@@H]2O)[C@H](O)[C@H](O)[C@H]1O [Forsythoside I (104), Forsythoside I]	have ACE2 inhibitory effects	low in vivo exposure	19.020	1.910	potential ACE2 binding activity	Kd [3]: 18.7 µM
CN[C@@H](C)[C@@H](O)c1ccccc1 [pseudoephedrine]	–	higher human exposure	–	–	–	–
O=C(/C=C/c1ccc(O)c(O)c1)O[C@@H]1C[C@@](O)(C(=O)O)C[C@@H](O)[C@@H]1O [Neochlorogenic acid (19), Neochlorogenic acid]	–	–	6.894	1.260	–	Kd [3]: 7.88 µM
C[C@@H]1O[C@@H](OC[C@H]2O[C@@H](Oc3c(-c4ccc(O)c(O)c4)oc4cc(O)cc(O)c4c3=O)[C@H](O)[C@@H](O)[C@@H]2O)[C@H](O)[C@H](O)[C@H]1O [Rutin (124), Rutin]	–	–	12.770	1.290	potential ACE2 binding activity	ACE2 binding ability by SPR (in words) [3]: certain binding ability with ACE2
CC(C)C[C@H](N[C@@H](Cc1cncn1Cc1cc(Cl)cc(Cl)c1)C(=O)O)C(=O)O [MLN-4760, reference compound]	–	–	–	–	significant retention	IC50 [1]: 0.063 µM
CN[C@@H](C)[C@H](O)c1ccccc1 [ephedrine]	–	higher human exposure	–	–	–	–
Forsythoside B [Forsythoside B (125)]	have ACE2 inhibitory effects	–	10.620	0.328	–	ACE2 binding ability by SPR (in words) [3]: low binding activity
C=CC1CNC(=S)O1 (racemic) [(R,S)-goitrin]	–	higher human exposure	–	–	–	–
